pIC50: −log10 of the molar value. Calls of active or inactive are those of the source. No cut-off for these calls is given here.
Key:
U2OS [1] = assay: Antiproliferative activity against human U2OS cells at 20 uM after 72 hrs by MTT assay; assay type: functional
Procedure, shortened: (§1)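 Each cell line in the panel was treated with 20 µM compound, with doxorubicin as reference. Exponentially growing cells were grown at 37 °C in 5% CO2. MTT read-out served as a surrogate of viable cell number, expressed as % inhibition versus an untreated control. Values are mean ± SD of three independent experiments.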

[2] = Antiproliferative activity against human […] cells at 20 uM after 72 hrs by MTT assay; assay type: functional; procedure, shortened: as §1
LNCaP [3] = assay: Antiproliferative activity against human LNCAP cells at 20 uM after 72 hrs by MTT assay; assay type: functional; procedure, shortened: as §1
DU-145 [4] = assay: Antiproliferative activity against human DU145 cells at 20 uM after 72 hrs by MTT assay; assay type: functional; details: DU-145, 72 h; procedure, shortened: as §1
PC-3 [5] = assay: Antiproliferative activity against human PC3 cells at 20 uM after 72 hrs by MTT assay; assay type: functional; details: PC-3, 72 h; procedure, shortened: as §1
OVCAR-8 [6] = assay: Antiproliferative activity against human OVCAR8 cells at 20 uM after 72 hrs by MTT assay; assay type: functional; details: OVCAR-8, 72 h; procedure, shortened: as §1
[7] = Antiproliferative activity against human Caov3 cells at 20 uM after 72 hrs by MTT assay; assay type: functional; details: Caov-3, 72 h; procedure, shortened: as §1
NCI/ADR-RES [8] = assay: Antiproliferative activity against human NCI/ADR-RES cells at 20 uM after 72 hrs by MTT assay; assay type: functional; procedure, shortened: as §1
MIA PaCa-2 [9] = assay: Antiproliferative activity against human MIAPaCa2 cells at 20 uM after 72 hrs by MTT assay; assay type: functional; details: MIA PaCa-2, 72 h; procedure, shortened: as §1
BXPC-3 [10] = assay: Antiproliferative activity against human BxPC3 cells at 20 uM after 72 hrs by MTT assay; assay type: functional; details: BXPC-3, 72 h; procedure, shortened: as §1
NCI/ADR-RES [11] = assay: Inhibition of colony formation in human NCI/ADR-RES cells after 24 hrs; assay type: functional, cell-based
Procedure, shortened: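 NCI/ADR-RES cells were seeded at 100 cells/well and left to attach overnight. Serial compound dilutions were applied for 24 h, then washed out. Colonies grew in drug-free medium for 8-10 days and were fixed with 1% glutaraldehyde and stained with 2% crystal violet, 30 min each. Colonies were imaged and counted versus untreated control; values are means of ≥3 independent experiments.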

[12] = Antiproliferative activity against human […] cells after 72 hrs by MTT assay; assay type: functional, cell-based
Procedure, shortened: (§2)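 Cells kept in exponential growth at 37 °C in humidified 5% CO2 with 2 mM L-glutamine, mycoplasma-checked. Compounds were applied over a dose range and viability was read by MTT relative to an untreated control. IC50 is the concentration giving a 50% decrease in viability. Values are mean ± SD of three independent experiments.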

U2OS [13] = assay: Antiproliferative activity against human U2OS cells after 72 hrs by MTT assay; assay type: functional, cell-based; procedure, shortened: as §2
LNCaP [14] = assay: Antiproliferative activity against human LNCAP cells after 72 hrs by MTT assay; assay type: functional, cell-based; procedure, shortened: as §2
PC-3 [15] = assay: Antiproliferative activity against human PC3 cells after 72 hrs by MTT assay; assay type: functional, cell-based; details: PC-3, 72 h; procedure, shortened: as §2
DU-145 [16] = assay: Antiproliferative activity against human DU145 cells after 72 hrs by MTT assay; assay type: functional, cell-based; details: DU-145, 72 h; procedure, shortened: as §2
OVCAR-8 [17] = assay: Antiproliferative activity against human OVCAR8 cells after 72 hrs by MTT assay; assay type: functional, cell-based; details: OVCAR-8, 72 h; procedure, shortened: as §2
[18] = Antiproliferative activity against human Caov3 cells after 72 hrs by MTT assay; assay type: functional, cell-based; details: Caov-3, 72 h; procedure, shortened: as §2
NCI/ADR-RES [19] = assay: Antiproliferative activity against human NCI/ADR-RES cells after 72 hrs by MTT assay; assay type: functional, cell-based; procedure, shortened: as §2
MIA PaCa-2 [20] = assay: Antiproliferative activity against human MIAPaCa2 cells after 72 hrs by MTT assay; assay type: functional, cell-based; details: MIA PaCa-2, 72 h; procedure, shortened: as §2
BXPC-3 [21] = assay: Antiproliferative activity against human BxPC3 cells after 72 hrs by MTT assay; assay type: functional, cell-based; details: BXPC-3, 72 h; procedure, shortened: as §2
OVCAR-8 [22] = assay: Antiproliferative activity against human OVCAR8 cells at 20 uM after 72 hrs by MTT assay in presence of glutathione; assay type: functional, cell-based
OVCAR-8 [23] = assay: Antiproliferative activity against human OVCAR8 cells at 20 uM after 72 hrs by MTT assay in presence of N-acetylcysteine; assay type: functional, cell-based
NCI/ADR-RES [24] = assay: Antiproliferative activity against human NCI/ADR-RES cells at 20 uM after 72 hrs by MTT assay in presence of glutathione; assay type: functional
Procedure, shortened: (§3)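 NCI/ADR-RES cells were pretreated for 2 h with 5 mM N-acetylcysteine or glutathione. Compound at 20 µM was then added for 72 h, with doxorubicin as positive control. Percent inhibition was measured by MTT.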

NCI/ADR-RES [25] = assay: Antiproliferative activity against human NCI/ADR-RES cells at 20 uM after 72 hrs by MTT assay in presence of N-acetylcysteine; assay type: functional; procedure, shortened: as §3

| SMILES | inhibition at 20 µM (U2OS [1]) | inhibition at 20 µM [2] | inhibition at 20 µM (LNCaP [3]) | inhibition at 20 µM (DU-145 [4]) | inhibition at 20 µM (PC-3 [5]) | inhibition at 20 µM (OVCAR-8 [6]) | inhibition at 20 µM [7] | inhibition at 20 µM (NCI/ADR-RES [8]) | inhibition at 20 µM (MIA PaCa-2 [9]) | inhibition at 20 µM (BXPC-3 [10]) | inhibition (OVCAR-8 [22]) | inhibition (OVCAR-8 [23]) | other results |
| --- | --- | --- | --- | --- | --- | --- | --- | --- | --- | --- | --- | --- | --- |
| Cc1ccc(S(=O)(=O)Oc2ccc(OCCOCCOCCOCCO)c3c2C(=O)c2ccccc2C3=O)cc1 | 41.9% | 47.8% | 40.3% | 21.6% | 23.7% | 5.5% | 48.2% | 1.7% | 29.5% | 11.8% | – | – | – |
| COc1ccc(CNc2ccc(OS(=O)(=O)c3ccc(C)cc3)c3c2C(=O)c2ccccc2C3=O)cc1 | 59.8% | 53.3% | 78.7% | 62.2% | 46.2% | 58.2% | 83.1% | 77.8% | 81.4% | 91.5% | Active | Active | inhibition (NCI/ADR-RES [11]): Dose-dependent effect; pIC50 [12]: < 4.70; pIC50 (U2OS [13]): 5.35; pIC50 (LNCaP [14]): 6.05; pIC50 (PC-3 [15]): 5.10; pIC50 (DU-145 [16]): 5.66; pIC50 (OVCAR-8 [17]): 5.10; pIC50 [18]: 5.74; pIC50 (NCI/ADR-RES [19]): 5.92; pIC50 (MIA PaCa-2 [20]): 5.72; pIC50 (BXPC-3 [21]): 6.22; inhibition at 20 µM (NCI/ADR-RES [24]): > 60%; inhibition at 20 µM (NCI/ADR-RES [25]): > 60% |
| O=C1c2ccccc2C(=O)c2c(OCCOCCO)ccc(OCCOCCO)c21 | 32.4% | 44.3% | 46.9% | 10% | 10.6% | 3.4% | 7.3% | 46.4% | 31.1% | 23.1% | – | – | – |
| Cc1ccc(S(=O)(=O)Oc2ccc(OCCOCCO)c3c2C(=O)c2ccccc2C3=O)cc1 | 43% | 31.4% | 26.7% | 9% | 9.9% | 8.5% | 42.7% | 15.3% | 35.9% | 14.5% | Active | Active | – |

From ChEMBL document CHEMBL2440111, “Overcoming doxorubicin-resistance in the NCI/ADR-RES model cancer cell line by novel anthracene-9,10-dione derivatives” (Bioorg Med Chem Lett, 2013)
